Results taken from publication PMC5338879 (Journal of Hypertension, 2016).
“Also recorded” adds a separate entry of the source.

Experiments:
[1] = tested on: premenopausal women with female sexual dysfunction; test: Ambulatory BP and heart rate monitoring after in-clinic subcutaneous doses; type: in vivo, human; conditions: for Increase in ambulatory SBP relative to placebo (abstract): second of two doses, 0 to 4-h postdose interval
Procedure, shortened: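 Premenopausal women aged ≥21 years were randomized 1:1:1:1 to placebo or 0.75, 1.25 or 1.75 mg sc (anterior thigh or abdomen). The ambulatory monitor was fitted before each in-clinic dose and recorded at 15-min intervals. Baseline was the single-blind in-clinic placebo dose, and changes were placebo-subtracted over 0–4, >4–8, >8–24 and 0–24 h. SBP shifts were counted per 15 min against thresholds of 10/15 mmHg change and 150/160 mmHg absolute.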

[2] = Plasma pharmacokinetics after in-clinic subcutaneous doses; type: in vivo, human; conditions: for Cmax, mean: plasma, LC-MS/MS
Procedure, shortened: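 Blood was sampled predose and at 0.5, 1.0 and 2.0 h postdose at both double-blind in-clinic sc dosing visits (0.75, 1.25 or 1.75 mg). Plasma was assayed by validated LC-MS/MS. Noncompartmental analysis gave Cmax, Tmax, […] and AUC(0–2). For each dose level and visit, mean Cmax, range and coefficient of variation were reported.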

[3] = tested on: premenopausal women with female sexual dysfunction; test: Protocol-directed blood pressure-related withdrawals after randomization; type: in vivo, human
Procedure, shortened: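 Ambulatory BP records were screened manually and programmatically for SBP ≥150 mmHg, DBP ≥95 mmHg, SBP rise ≥30 mmHg or DBP rise ≥15 mmHg. Flagged reports went to safety staff, including a hypertension expert blinded to treatment, who also reviewed activities, HR and other medications. Participants meeting the prespecified criteria (absolute level, change from baseline, duration) were withdrawn.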

[4] = tested on: premenopausal women with female sexual dysfunction; test: Treatment-emergent adverse events, 12-week double-blind treatment; type: in vivo, human; conditions: all bremelanotide dosages; no marked dosage dependence
Procedure, shortened: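 Adverse events were queried at every clinic visit after screening. Physical examination, vital signs, 12-lead ECG and clinical laboratory tests were also performed. Events were tabulated in all participants given at least one double-blind dose.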

[5] = high sc doses, men with erectile dysfunction; cited from earlier work
[6] = tested on: men with erectile dysfunction; conditions: single sc doses of 4–6 mg; cited from earlier work
[7] = intranasal administration; cited from earlier work
[8] = initial in-clinic dose, linear regression, all dose levels

In the case of `CCCC[C@H](NC(C)=O)C(=O)N[C@H]1CC(=O)NCCCC[C@@H](C(=O)O)NC(=O)[C@H](Cc2c[nH]c3ccccc23)NC(=O)[C@H](CCCN=C(N)N)NC(=O)[C@@H](Cc2ccccc2)NC(=O)[C@H](Cc2cnc[nH]2)NC1=O` [bremelanotide], the “Proportion of SBP shift events lasting 15 min or less” value ([1]; after bremelanotide dosing) is reported as 88%, the “Number of clinically important shifts in SBP (>10 or >15 mmHg) lasting more than 30 min” value ([1]; all bremelanotide doses) is reported as “three” and the “Patients with SBP increase at least 15 mmHg for more than 30 min” value ([1]; any bremelanotide group) is reported as “No patient”. For the same molecule, the “Patients with SBP more than 180 mmHg for more than 15 min” value ([1]; any bremelanotide group) was “No patient; also recorded: no sustained elevations”, the “Relationship between maximal change in HR and Cmax” value [1, 8] was “no relationship observed” and the “Relationship between maximal change in SBP and Cmax” value [1, 8] was “no relationship observed”. The “Duration of peak increases in ambulatory BP” value ([1]; sc doses, typically) was “less than 15 min”, the “Increase in ambulatory SBP relative to placebo (abstract)” value ([1]; 1.25 mg sc, P 0.076) was 3.0 mmHg and the “Increase in ambulatory SBP relative to placebo (abstract)” value ([1]; 1.75 mg sc, P 0.027) was 3.2 mmHg. For the same molecule, the “Mean HR reductions” value ([1]; subcutaneous doses, up to 8 h following administration) was 4.6–6.6 bpm, the “Dose proportionality of pharmacokinetics” value ([2]; 0.75, 1.25, 1.75 mg sc, both in-clinic doses) was “dose proportionality; also recorded: dose-proportional increases in concentrations” and the Cmax ([2]; human, in vivo, sc, 0.75 mg) was 37.5 ng/mL. For the same molecule, the “Cmax, mean” value ([2]; second in-clinic dose 0.75 mg sc, n 89) was 37.3 ng/mL, the “Cmax, mean” value ([2]; second in-clinic dose 1.25 mg sc, n 84) was 60.1 ng/mL and the “Cmax, mean” value ([2]; second in-clinic dose 1.75 mg sc, n 88) was 77.7 ng/mL. The “Participants withdrawn after randomization (BP-related)” value (“Participants withdrawn” for short) ([3]; after a 0.75-mg dose, of 100) was 4%, the “Participants withdrawn” value ([3]; after a 1.25-mg dose, of 99) was 9% and the “Participants withdrawn” value ([3]; after a 1.75-mg dose, of 98) was 7%. The “Most common adverse events” value [4] was “nausea, flushing, and headache”, the Tmax [5] was 0.5 to 1 h and the mean half-life [5] was 1.9 to 2.7 h. For the same molecule, the “Transient increases in clinic SBP” value [6] was 4–5 mmHg and the Variability in bioavailability [7] was “wide variability in bioavailability”.
